Here are results for 13 compounds from ChEMBL document CHEMBL4385618, “Exploring small molecules with pan-genotypic inhibitory activities against hepatitis C virus NS3/4A serine protease” (Bioorg Med Chem Lett, 2019).

Experiment [1] in a line: Inhibition of recombinant wild type full length His-tagged HCV genotype 1b NS3 (1027 to 1657 residues)/4A (1658 to 1711 residues) protease expressed in Escherichia coli rosetta (DE3) cells using Ac-DE-Dap(QXL520)-EE-Abu-Psi-[COO]AS-C(5-FAMsp)-NH2 as substrate preincubated up to 10 mins followed by substrate addition and measured for 10 mins by fluorescence-based microplate reader analysis. Also noted: species or system Hepatitis C virus subtype 1b. An outline of the steps: (§1)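 IC50 came from the fluorescence-based enzymatic assay by fitting the inhibition curve to the three-parameter Hill equation.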

In experiment [2] the test system is Hepatitis C virus subtype 3a. Briefly: (§2) Inhibition of recombinant HCV genotype 3a NS3/4A protease using Ac-DE-Dap(QXL520)-EE-Abu-Psi-[COO]AS-C(5-FAMsp)-NH2 as substrate preincubated up to 10 mins followed by substrate addition and measured for 10 mins by fluorescence-based microplate reader analysis. An outline of the steps: as §1
The test system of experiment [3] is Hepatitis C virus serine protease, NS3/NS4A (Hepatitis C virus), D2K2A8+A3EZI9 [R155K]. The experiment can be described thus: Inhibition of recombinant full length His-tagged HCV genotype 1b NS3/4A (1027 to 1657 residues) protease R155K (NS3) mutant expressed in Escherichia coli rosetta (DE3) cells using Ac-DE-Dap(QXL520)-EE-Abu-Psi-[COO]AS-C(5-FAMsp)-NH2 as substrate preincubated up to 10 mins followed by substrate addition and measured for 10 mins by fluorescence-based microplate reader analysis. Conditions: Hepatitis C virus subtype 1b. An outline of the steps: (§3)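 IC50 values come from a fluorescence-based enzymatic assay, with dose-response curves fitted to a three-parameter Hill equation. The mutants were genotype 1b NS3/4A.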

In experiment [4] the test system is Hepatitis C virus subtype 1a. The experiment can be described thus: Inhibition of recombinant HCV genotype 1a NS3/4A protease using Ac-DE-Dap(QXL520)-EE-Abu-Psi-[COO]AS-C(5-FAMsp)-NH2 as substrate preincubated up to 10 mins followed by substrate addition and measured for 10 mins by fluorescence-based microplate reader analysis. An outline of the steps:
as §1

Experiment [5] deals with Hepatitis C virus genotype 4. Briefly: Inhibition of recombinant HCV genotype 4 NS3/4A protease using Ac-DE-Dap(QXL520)-EE-Abu-Psi-[COO]AS-C(5-FAMsp)-NH2 as substrate preincubated up to 10 mins followed by substrate addition and measured for 10 mins by fluorescence-based microplate reader analysis. An outline of the steps:
as §1

Experiment [6] in a line: as §2. Also noted: species or system Hepatitis C virus subtype 3a. An outline of the steps: as §1
Experiment [7] has as its system Hepatitis C virus subtype 2a. Briefly: Inhibition of recombinant HCV genotype 2a NS3/4A protease using Ac-DE-Dap(QXL520)-EE-Abu-Psi-[COO]AS-C(5-FAMsp)-NH2 as substrate preincubated up to 10 mins followed by substrate addition and measured for 10 mins by fluorescence-based microplate reader analysis. An outline of the steps:
as §1

The nature of experiment [8]: Binding affinity to recombinant full length His-tagged HCV genotype 1b NS3 (1027 to 1657 residues)/4A (1658 to 1711 residues) protease expressed in Escherichia coli rosetta (DE3) cells assessed as dissociation constant by SPR analysis. More on the design: species or system Hepatitis C virus subtype 1b.
The subject of experiment [9] is Hepatitis C virus serine protease, NS3/NS4A (Hepatitis C virus), D2K2A8+A3EZI9 [A156S]. Briefly: Inhibition of recombinant full length His-tagged HCV genotype 1b NS3/4A (1027 to 1657 residues) protease A156S (NS3) mutant expressed in Escherichia coli rosetta (DE3) cells using Ac-DE-Dap(QXL520)-EE-Abu-Psi-[COO]AS-C(5-FAMsp)-NH2 as substrate preincubated up to 10 mins followed by substrate addition and measured for 10 mins by fluorescence-based microplate reader analysis. The note with it: Hepatitis C virus subtype 1b. An outline of the steps:
as §3

In experiment [10] the test system is Hepatitis C virus serine protease, NS3/NS4A (Hepatitis C virus), D2K2A8+A3EZI9 [V36M]. Briefly: Inhibition of recombinant full length His-tagged HCV genotype 1b NS3/4A (1027 to 1657 residues) protease V36M (NS3) mutant expressed in Escherichia coli rosetta (DE3) cells using Ac-DE-Dap(QXL520)-EE-Abu-Psi-[COO]AS-C(5-FAMsp)-NH2 as substrate preincubated up to 10 mins followed by substrate addition and measured for 10 mins by fluorescence-based microplate reader analysis. The note with it: Hepatitis C virus subtype 1b. An outline of the steps:
as §3

Activity calls are given as the source filed them. The rule behind the calls is not given here. Where only a bound is given, the exact number is not on record here.

Consider `CSc1cccc(NC(=O)Cc2csc(NS(=O)(=O)c3ccccc3)n2)c1`, for which, in [1], the IC50 lay within 5 to 10 µM.
As to `Cc1cc(NC(=O)Cc2csc(NS(=O)(=O)c3ccccc3)n2)ccc1Br`, the inhibition result in [2] was “inactive”.
On to `Cc1ccc(S(=O)(=O)Nc2ccccc2C(=O)Nc2nc3ccc4ccccc4c3s2)cc1`, for which, in [1], the IC50 fell in the range of 2 to 5 µM.
Same read-out and setting: as for `Cc1c(Cl)cccc1NC(=O)Cc1csc(NS(=O)(=O)c2ccccc2)n1`, the figure is 5 to 10 µM; as for `Cc1ccc(S(=O)(=O)Nc2ccccc2C(=O)Nc2nc3ccc4sc(C)nc4c3s2)cc1`, 2 to 5 µM.
Consider `Cc1ccc(S(=O)(=O)Nc2ccccc2C(=O)Nc2nc3c(C)ccc(Cl)c3s2)cc1`, for which the IC50 in experiment [1] was in the range of 5 to 10 µM; in experiment [6], 14 to 33 µM. Moreover, the inhibition entry in [3] was “inactive”. Further, the inhibition entry in [4], in experiment [5] and in experiment [7] was “Active” in each case.
Regarding `Cc1ccc(S(=O)(=O)Nc2ccccc2C(=O)Nc2nc3c(Br)cccc3s2)cc1`, the IC50 in experiment [1] lay in the range of 10 to 100 µM. In addition, the Kd in experiment [8] is greater than 200 µM.
For `Cc1ccc(S(=O)(=O)Nc2ccccc2C(=O)Nc2nc3c(C)cc(C)cc3s2)cc1`, in experiment [1], the IC50 is 2 to 5 µM.
Take `Cc1ccc(S(=O)(=O)Nc2ccccc2C(=O)Nc2nc(-c3cc(Cl)ccc3Cl)cs2)cc1`: the results for the IC50 in experiment [1] and in experiment [6] were less than 2 µM and 14 to 33 µM, respectively. Besides, the inhibition entry in [3] is “inactive”. Further, the inhibition result in [4], in experiment [5] and in experiment [7] was “Active” throughout.
On to `Cc1ccc(S(=O)(=O)Nc2ccccc2C(=O)Nc2nc3c(ccc4ccccc43)s2)cc1`, for which the IC50 in experiment [1] lay in the range of 5 to 10 µM.
In the case of `Cc1ccc(S(=O)(=O)Nc2ccccc2C(=O)Nc2nc3c(Cl)ccc(Cl)c3s2)cc1`, the values for the IC50 in experiment [1] and in experiment [6] were 1.6 µM and 14 to 33 µM, respectively. The inhibition entry in experiment [3], in experiment [4], in [9], in experiment [5], in [10] and in [7] was “Active” throughout.
In the case of `CSc1cccc2sc(NC(=O)c3ccccc3NS(=O)(=O)c3ccc(C)cc3)nc12`, the IC50 in experiment [1] is 10 to 100 µM. For the same compound, in experiment [8], the equilibrium dissociation constant (Kd) is greater than 200 µM.
Regarding `Cc1ccc(S(=O)(=O)Nc2ccccc2C(=O)Nc2nc3c(cc4c5c(cccc53)CC4)s2)cc1`, the figures for the IC50 in experiment [1] and in [6] were 2 to 5 µM and 14 to 33 µM, respectively. In addition, the inhibition result in experiment [3] is “inactive”. In addition, the inhibition result in experiment [4], in experiment [5] and in experiment [7] was “Active” throughout.
